Assay results as given in ChEMBL document CHEMBL1144766, “Discovery of quinolinediones exhibiting a heat shock response and angiogenesis inhibition” (J Med Chem, 2008).
Calls of active or inactive are those of the source. The rule behind the calls is not given here.

tested on: NCI60; assay: (§1) Cytotoxicity against human NCI60 cells; format: functional; conditions: not given

Row | Compound | Activity
1 | O=C1C=C(NCc2ccccc2)C(=O)c2nc(-c3ccccc3)ccc21 | inactive
2 | COc1cc(CNC2=CC(=O)c3ccc(-c4ccccc4)nc3C2=O)cc(OC)c1OC | inactive

tested on: not listed separately; assay: as §1; format: functional; conditions: not given

Row | Compound | GI50 | LC50
3 | Cc1ccc2c(n1)C(=O)C=C(N1CC1)C2=O | 0.513 µM | 7.94 µM
4 | COc1cc2c(nc1C)C(=O)C(N1CC1)=CC2=O | 0.275 µM | 4.37 µM
5 | C=CCNC1=CC(=O)c2nc(-c3ccccc3)ccc2C1=O | 1.91 µM | 43.7 µM
6 | O=C1C=C(NCc2ccccc2)C(=O)c2nc(-c3ccccc3)ccc21 | 33.1 µM | 
7 | COc1cc(CNC2=CC(=O)c3ccc(-c4ccccc4)nc3C2=O)cc(OC)c1OC | 57.5 µM | 

same assay, conditions: read-out: Log TGI (converted)

Row | Compound | TGI
8 | Cc1ccc2c(n1)C(=O)C=C(N1CC1)C2=O | 2.04 µM
9 | COc1cc2c(nc1C)C(=O)C(N1CC1)=CC2=O | 0.832 µM
10 | C=CCNC1=CC(=O)c2nc(-c3ccccc3)ccc2C1=O | 14.1 µM

target: Heat shock protein HSP 90-beta (Homo sapiens) (UniProt P08238); assay: Binding affinity to N-terminal ATP binding site of Hsp90 at 100 uM after 30 mins; conditions: not given
How it was run: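 Compounds were made up in DMSO at 35 mM (stock) just before use and added to whole cell lysates at 100 µM final. Lysates were held on ice for 30 min, then incubated with geldanamycin-derivatized agarose beads at 4 °C with rocking for 60 min. Beads were washed, and eluted proteins were run on gels and blotted for Hsp90. Loss of the Hsp90 band indicated competition.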

Heat shock protein HSP 90-beta (Homo sapiens), sequence (P08238 whole entry): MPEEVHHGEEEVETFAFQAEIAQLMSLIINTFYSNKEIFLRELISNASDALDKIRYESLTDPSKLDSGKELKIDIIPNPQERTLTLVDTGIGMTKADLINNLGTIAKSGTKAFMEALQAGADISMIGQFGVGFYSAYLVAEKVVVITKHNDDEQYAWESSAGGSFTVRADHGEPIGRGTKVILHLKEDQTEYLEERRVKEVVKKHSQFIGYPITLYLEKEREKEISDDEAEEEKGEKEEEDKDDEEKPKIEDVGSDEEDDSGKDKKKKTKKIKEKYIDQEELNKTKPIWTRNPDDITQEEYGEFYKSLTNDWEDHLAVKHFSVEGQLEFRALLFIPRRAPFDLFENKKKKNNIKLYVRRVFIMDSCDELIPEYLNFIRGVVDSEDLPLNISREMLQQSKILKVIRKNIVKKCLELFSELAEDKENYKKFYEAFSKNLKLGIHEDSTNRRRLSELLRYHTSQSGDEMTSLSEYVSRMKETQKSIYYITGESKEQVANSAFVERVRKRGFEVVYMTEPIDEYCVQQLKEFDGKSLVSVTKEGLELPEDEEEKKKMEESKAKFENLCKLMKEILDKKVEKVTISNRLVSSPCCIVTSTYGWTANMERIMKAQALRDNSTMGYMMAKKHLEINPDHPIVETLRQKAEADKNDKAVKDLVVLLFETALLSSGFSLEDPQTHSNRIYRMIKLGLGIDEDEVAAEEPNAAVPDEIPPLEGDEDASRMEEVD

Row | Compound | Activity
11 | Cc1ccc2c(n1)C(=O)C=C(N1CC1)C2=O | inactive
12 | COc1cc2c(nc1C)C(=O)C(N1CC1)=CC2=O | inactive
13 | C=CCNC1=CC(=O)c2nc(-c3ccccc3)ccc2C1=O | inactive
14 | O=C1C=C(NCc2ccccc2)C(=O)c2nc(-c3ccccc3)ccc21 | inactive
15 | COc1cc(CNC2=CC(=O)c3ccc(-c4ccccc4)nc3C2=O)cc(OC)c1OC | inactive
